Active and inactive are the calls of the source.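 How the source made its calls: active means compounds whose fitted half-maximal concentration for reducing fibroblast viability is 100 µM or lower; inactive means the rest.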
Assay: inhibition of LL 47 lung fibroblast growth, concentration-response curve, selectivity screen for endothelial cell growth inhibitor project, cellular system, ATP luminescence readout (AID 821);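 further: 100% = median of untreated cell-only wells and 0% = no luminescence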
Conditions: LL 47 lung fibroblast viability, ATP luminescence; at 20 µM (top of the series)
Outline: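 System: LL 47 human lung fibroblast cells. Timing: overnight cell settling, then 72 h compound exposure at 37 °C. Measured by: CellTiter-Glo luminescence. Evaluation: percent viability relative to untreated wells, EC50 via 4-parameter fit.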

Compound	viability
Cc1cc(C)n(-c2nc(NCCCO)c3c4c(sc3n2)CCCC4)n1	88.8% (inactive)
c1ccc(CC2CCN(C3=Nc4cccc5cccc3c45)CC2)cc1	80.8% (inactive)
COc1ccc(Cc2nc(C(=O)Nc3ccc(Cl)cc3)cs2)cc1	84.3% (inactive)
C=CCN1C(=Nc2cccnc2)SCC1(O)c1ccc(C)cc1 (centres undefined)	86.4% (inactive)
CC1CCc2sc3nc(N4CCN(CCO)CC4)n4ncnc4c3c2C1 (centres undefined)	96.4% (inactive)
COC(=O)C1=C(O)/C(=C\c2ccc(CNC(=O)C(=O)Nc3ccc(C)c(C)c3)o2)N=C1C	101% (inactive)
Cc1cc(C)n(-c2nc(Nc3ccccc3C)nc(-n3nc(C)cc3C)n2)n1	97.1% (inactive)
COC(=O)c1c(C)n(-c2ccc(OC)cc2)c2ccc(O)cc12	87.7% (inactive)
OCCNc1nc2ccccc2n1-c1ncnc2sc3c(c12)CCC3	91.9% (inactive)
Cc1ccc2[nH]c3c(N4CCN(Cc5ccccc5)CC4)ncnc3c2c1	88.2% (inactive)
Cc1ccc(C(=O)Nc2ncc(Cc3ccc(F)cc3)s2)o1	117% (inactive)
CCc1cc(-c2n[nH]c(C)c2Oc2ccc(C(C)C)cc2)c(O)cc1O	85.5% (inactive)
c1ccc(CSc2nnc(-c3c[nH]c4ccccc34)o2)cc1	102% (inactive)
Cc1ccc(C(C#N)c2ccc(C(=O)c3ccc(F)cc3)cc2)cc1 (centres undefined)	97.1% (inactive)
Cc1ccc(C(C)C)c(OCC(=O)Nc2ccc3c(c2)nc(CN2CCCC2)n3C)c1	91.9% (inactive)
O=C1CSC(c2ccccn2)N1Cc1cn2ccccc2n1 (centres undefined)	99.9% (inactive)
Cc1ccc(Cn2nc(C)c(NC(=O)c3cc(-c4ccc5c(c4)OCO5)on3)c2C)cc1	106% (inactive)
CCOc1ccc(NS(=O)(=O)c2ccc(OCC(=O)NCCCOC)cc2)cc1	93.1% (inactive)
Cc1cc(/C=N/n2cnnc2)c(C)n1-c1ccc(OCc2ccc(Cl)cc2Cl)cc1	86.5% (inactive)
CCCCCCn1c(O)c(C=NC2CCCCC2N)c(=O)[nH]c1=O (centres undefined)	113% (inactive)

Compound	viability
COc1ccc(N/N=C2/CCCCC2=O)cc1	123% (inactive)
Cn1nc(C(C)(C)C)cc1C(=O)NCc1ccc(N2CCCC2=O)cc1	107% (inactive)
CCCCc1ccc(Nc2nc(CCC)cc(=O)[nH]2)cc1	91% (inactive)
Cn1nnc(NC(=O)CSc2ccc(Cl)cc2)n1	125% (inactive)
COc1ccc2cc3cc(C(=O)Nc4ccc5c(c4)OCO5)oc3nc2c1	88.3% (inactive)
COc1ccc(OC)c2sc(N3CCCCC3)nc12	96.8% (inactive)
COc1ccc(C(c2sc3ncnn3c2O)N2CC(C)OC(C)C2)cc1OC (centres undefined)	98.1% (inactive)
COc1ccc(CCn2c(=S)[nH]c3cc(C(=O)NCc4ccco4)ccc3c2=O)cc1OC	108% (inactive)
N=c1nc(N)nc2n1NC(c1ccc(F)cc1)=CS2	104% (inactive)
Cc1ccc2[nH]c(=O)c(C3C(C#N)=C(N)Oc4c3ccc3cccnc43)cc2c1 (centres undefined)	86.9% (inactive)
O=C(CSc1ccc2c(c1)OCCO2)Nc1ccc(Cl)cn1	94.9% (inactive)
Cn1c(NC(=O)c2cccc(Cn3cc(Cl)cn3)c2)nc2ccccc21	103% (inactive)
CC(=O)Oc1ccc(N2C(=O)C3C(C2=O)C2(C)C=CC3(C)O2)cc1 (centres undefined)	103% (inactive)
Cn1c(=O)cc(SCC(=O)NCC2COc3ccccc3O2)c2ccccc21 (centres undefined)	104% (inactive)
Nc1nc2ccccc2n1/N=C/c1ccc(-c2ccccc2)o1	111% (inactive)
O=C(Nc1cccnc1)c1ccc(Oc2ccccc2)cc1	85.3% (inactive)
Cc1cccc(-c2nc(CN3CCCC(C(=O)NC4CCC(C)CC4)C3)c(C)o2)c1 (centres undefined)	85.4% (inactive)
O=c1/c(=C/c2ccco2)sc2n1CN(c1cccc(Br)c1)CN=2	106% (inactive)
CCOC(=O)c1ccc(NC(=O)CCc2nc(-c3ccc(C)cc3)no2)cc1	98.6% (inactive)
